Results taken from ChEMBL document CHEMBL1134836, “Design, synthesis, and biological evaluation of a series of lavendustin A analogues that inhibit EGFR and Syk tyrosine kinases, as well as tubulin polymerization” (J Med Chem, 2001).

Key:
DU-145 = assay: In vitro cytotoxicity against human prostate DU-145 cells.; assay type: functional
UACC-62 = assay: In vitro cytotoxicity against human melanoma UACC-62 cells.; assay type: functional
MCF7 = assay: Inhibition of DNA synthesis in MCF-7 cells.; assay type: functional, cell-based; conditions: Homo sapiens
Outline: (§1)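 Cells seeded at 10^5/well and grown 24 h at 37 °C, then given inhibitor in DMSO at 3-5 concentrations, 3-4 wells each, for 48 h. [3H]thymidine pulse for 2 h. TCA-precipitated label solubilized in perchloric acid and counted.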

SF-539 = assay: In vitro cytotoxicity against human CNS SF-539 cells.; assay type: functional
OVCAR-3 = assay: In vitro cytotoxicity against human ovarian OVCAR-3 cells.; assay type: functional
SN12C = assay: In vitro cytotoxicity against human renal SN12C cells.; assay type: functional
MCF-10A = assay: Inhibition of DNA synthesis in MCF-10A cells.; assay type: functional, cell-based; conditions: Homo sapiens; outline: as §1
HCT-116 = assay: In vitro cytotoxicity against human colon HCT116 cell culture.; assay type: functional
Cancer cell lines = assay: Mean graph mid point (MGM) for growth inhibition of all human cancer cell lines successfully tested; assay type: functional
MDA-MB-435 = assay: In vitro cytotoxicity against human breast MDA-MB-435 cells.; assay type: functional
[1] = molecular target: Tyrosine-protein kinase SYK (Homo sapiens, UniProt P43405); assay: In vitro inhibition of Syk protein tyrosine kinase; assay type: functional
Outline: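 Full-length GST-Syk from baculovirus-infected Sf9 cell lysates, held on glutathione-agarose. Stopped with 10 mM EDTA, beads washed, read by scintillation counting. IC50 determined graphically against DMSO control.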

[2] = molecular target: Epidermal growth factor receptor (Mus musculus, UniProt Q01279); assay: Inhibition of epidermal growth factor receptor phosphorylation in BaF3 mouse lymphoid cells.; assay type: cell-based
Outline: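 BaF3/EGFR cells serum-starved 24 h, then about 10^7 cells/mL treated 2 h at 37 °C with inhibitor at 3-5 concentrations. Chilled 20 min, then given EGF 100 ng/mL for 7 min on ice. Lysates precipitated on concanavalin A beads, run on SDS/PAGE, and immunoblotted with antiphosphotyrosine using ECL detection.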

Tubulin beta chain = Tubulin beta chain (Bos taurus, UniProt Q6B856); assay: Inhibition of bovine tubulin polymerization
Outline: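 Electrophoretically homogeneous bovine brain tubulin. Polymerization followed spectrophotometrically with a temperature jump from 2-4 °C to 30 °C.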

HOP-62 = assay: In vitro cytotoxicity against human lung HOP-62 cells.; assay type: functional
CCRF-CEM = assay: Cytotoxic effect on human leukemia CCRF-CEM cells; assay type: functional
[3] = molecular target: Tubulin beta chain (Bos taurus) (UniProt Q6B856); assay: Percentage inhibition of binding of [3H]colchicine to tubulin at 50 uM
cancer cell lines (55) = assay: Mean graph midpoint (MGM) for growth inhibition of all human cancer cell lines (55); assay type: functional
[4] = molecular target: Tubulin beta chain (Bos taurus) (UniProt Q6B856); conditions: 5 uM

Chain of Epidermal growth factor receptor (Q01279 whole entry): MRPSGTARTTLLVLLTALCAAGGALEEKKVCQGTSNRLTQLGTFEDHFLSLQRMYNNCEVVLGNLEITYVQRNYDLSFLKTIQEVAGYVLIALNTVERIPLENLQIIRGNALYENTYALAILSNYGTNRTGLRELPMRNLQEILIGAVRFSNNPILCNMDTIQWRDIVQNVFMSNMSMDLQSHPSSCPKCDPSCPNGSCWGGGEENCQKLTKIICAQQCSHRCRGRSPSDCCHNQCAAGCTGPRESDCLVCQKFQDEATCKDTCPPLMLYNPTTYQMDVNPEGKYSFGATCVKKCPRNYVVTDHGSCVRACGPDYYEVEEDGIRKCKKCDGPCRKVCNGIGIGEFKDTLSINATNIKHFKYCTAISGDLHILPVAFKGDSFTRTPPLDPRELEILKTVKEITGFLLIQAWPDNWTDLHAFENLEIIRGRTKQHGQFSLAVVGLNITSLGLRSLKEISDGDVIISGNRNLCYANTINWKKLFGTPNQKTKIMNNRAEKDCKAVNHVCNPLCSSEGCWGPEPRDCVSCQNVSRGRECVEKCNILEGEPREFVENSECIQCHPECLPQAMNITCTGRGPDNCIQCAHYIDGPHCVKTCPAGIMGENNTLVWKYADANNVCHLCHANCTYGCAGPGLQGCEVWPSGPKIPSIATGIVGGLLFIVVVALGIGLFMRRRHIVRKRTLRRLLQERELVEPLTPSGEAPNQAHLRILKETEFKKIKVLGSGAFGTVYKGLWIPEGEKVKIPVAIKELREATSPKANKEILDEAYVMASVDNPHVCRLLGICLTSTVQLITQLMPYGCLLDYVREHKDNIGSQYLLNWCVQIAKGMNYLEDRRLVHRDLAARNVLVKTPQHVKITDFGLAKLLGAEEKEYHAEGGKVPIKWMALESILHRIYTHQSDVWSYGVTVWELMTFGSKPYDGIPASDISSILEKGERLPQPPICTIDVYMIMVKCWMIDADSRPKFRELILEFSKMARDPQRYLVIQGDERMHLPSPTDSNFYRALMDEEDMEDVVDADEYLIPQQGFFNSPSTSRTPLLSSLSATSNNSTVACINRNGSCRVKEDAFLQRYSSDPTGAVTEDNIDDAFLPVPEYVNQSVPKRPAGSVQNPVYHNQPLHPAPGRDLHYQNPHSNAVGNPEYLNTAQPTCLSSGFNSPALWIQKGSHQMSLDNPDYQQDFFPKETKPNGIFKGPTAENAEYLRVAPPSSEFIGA
Chain of Tubulin beta chain (Bos taurus) (Q6B856 whole entry): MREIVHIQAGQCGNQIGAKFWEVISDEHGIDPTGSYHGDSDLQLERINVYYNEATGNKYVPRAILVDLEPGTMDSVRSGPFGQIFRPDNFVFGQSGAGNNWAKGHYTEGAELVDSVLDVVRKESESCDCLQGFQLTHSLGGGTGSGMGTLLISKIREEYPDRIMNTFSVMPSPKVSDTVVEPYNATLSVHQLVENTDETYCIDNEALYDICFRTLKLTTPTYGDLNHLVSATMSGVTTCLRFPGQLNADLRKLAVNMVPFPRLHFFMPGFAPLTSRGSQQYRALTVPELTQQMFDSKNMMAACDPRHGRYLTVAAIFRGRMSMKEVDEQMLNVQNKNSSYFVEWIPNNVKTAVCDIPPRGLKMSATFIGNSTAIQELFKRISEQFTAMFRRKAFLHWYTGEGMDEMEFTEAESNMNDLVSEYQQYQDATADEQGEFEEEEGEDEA
Chain of Tubulin beta chain (Q6B856 whole entry): as above

O=C(NCCc1ccc(O)cc1)c1cc(NCc2cc(O)ccc2O)ccc1O
GI50 (DU-145): 17 µM
GI50 (UACC-62): 18 µM
IC50 (MCF7): 16 µM
GI50 (SF-539): 2.5 µM
GI50 (OVCAR-3): 62 µM
GI50 (SN12C): 19 µM
IC50 (MCF-10A): 15 µM
GI50 (HCT-116): 16 µM
MGM (Cancer cell lines): 20.4 µM
GI50 (MDA-MB-435): 23 µM
IC50 [1]: 5 µM
IC50 [2]: 300 µM
IC50 (Tubulin beta chain): 4.5 µM
GI50 (HOP-62): 2.5 µM

O=C(NCCc1ccc(Br)cc1)c1cc(NCc2cc(O)ccc2O)ccc1O
GI50 (DU-145): 16 µM
GI50 (UACC-62): 8.6 µM
IC50 (MCF7): 7 µM
GI50 (SF-539): 15.8 µM
GI50 (OVCAR-3): 4.2 µM
GI50 (SN12C): 6.3 µM
IC50 (MCF-10A): 6 µM
GI50 (HCT-116): 7.6 µM
MGM (Cancer cell lines): 7.6 µM
GI50 (MDA-MB-435): 10 µM
IC50 [1]: 45 µM
IC50 [2]: 35 µM
IC50 (Tubulin beta chain): 4.2 µM
GI50 (HOP-62): 18 µM

O=C(NCCc1ccccn1)c1cc(NCc2cc(O)ccc2O)ccc1O
GI50 (DU-145): 17 µM
GI50 (UACC-62): 17 µM
IC50 (MCF7): 11 µM
GI50 (SF-539): 29 µM
GI50 (OVCAR-3): 17 µM
GI50 (SN12C): 19 µM
IC50 (MCF-10A): 7 µM
GI50 (HCT-116): 17 µM
MGM (Cancer cell lines): 16 µM
GI50 (MDA-MB-435): 13 µM
IC50 [2]: 15 µM
IC50 (Tubulin beta chain): 3.6 µM
GI50 (HOP-62): 20 µM
GI50 (CCRF-CEM): 1 µM

O=C(NCCc1ccc(F)cc1)c1cc(NCc2cc(O)ccc2O)ccc1O
GI50 (DU-145): 18 µM
GI50 (UACC-62): 7.8 µM
IC50 (MCF7): 12 µM
GI50 (SF-539): 9.2 µM
GI50 (OVCAR-3): 11 µM
GI50 (SN12C): 7.7 µM
IC50 (MCF-10A): 10 µM
GI50 (HCT-116): 9.2 µM
Inhibition [3]: 38%
MGM (Cancer cell lines): 0.35 µM
GI50 (MDA-MB-435): 13 µM
IC50 [1]: 5 µM
IC50 [2]: 4 µM
IC50 (Tubulin beta chain): 4 µM
GI50 (HOP-62): 12 µM
GI50 (CCRF-CEM): 0.29 µM

CC(C)CCCC(C)[C@H]1CC[C@H]2[C@@H]3CCC4C[C@@H](NC(=O)c5cc(NCc6cc(O)ccc6O)ccc5O)CC[C@]4(C)[C@H]3CC[C@]12C (stereo partly specified)
IC50 (MCF7): > 50 µM
MGM (cancer cell lines (55)): >100 µM
IC50 (Tubulin beta chain): > 40 µM

COc1ccc(/C=C\c2cc(OC)c(OC)c(OC)c2)cc1O
Inhibition [4]: 98%

O=C(NCCc1ccccc1)c1cc(NCc2cc(O)ccc2O)ccc1O
GI50 (DU-145): 16 µM
GI50 (UACC-62): 14 µM
IC50 (MCF7): 9 µM
GI50 (SF-539): 17 µM
GI50 (OVCAR-3): 7.7 µM
GI50 (SN12C): 18 µM
IC50 (MCF-10A): 11 µM
GI50 (HCT-116): 18 µM
MGM (Cancer cell lines): 14.8 µM
GI50 (MDA-MB-435): 19 µM
IC50 [1]: 5 µM
IC50 [2]: 10 µM
IC50 (Tubulin beta chain): 3.6 µM
GI50 (HOP-62): 20 µM
GI50 (CCRF-CEM): 2.7 µM

O=C(NCCN1CCOCC1)c1cc(NCc2cc(O)ccc2O)ccc1O
GI50 (DU-145): 17 µM
GI50 (UACC-62): 17 µM
IC50 (MCF7): 14 µM
GI50 (SF-539): 19 µM
GI50 (OVCAR-3): 87 µM
GI50 (SN12C): 22 µM
IC50 (MCF-10A): 16 µM
GI50 (HCT-116): 20 µM
Inhibition [3]: 34%
MGM (Cancer cell lines): 19.5 µM
GI50 (MDA-MB-435): 13 µM
IC50 [1]: 1.5 µM
IC50 [2]: > 50 µM
IC50 (Tubulin beta chain): 2.1 µM
GI50 (CCRF-CEM): 1.8 µM

CCCCCCNC(=O)c1cc(NCc2cc(O)ccc2O)ccc1O
GI50 (DU-145): 15 µM
GI50 (UACC-62): 12 µM
IC50 (MCF7): 11 µM
GI50 (SF-539): 2.3 µM
GI50 (OVCAR-3): 4 µM
GI50 (SN12C): 6.1 µM
IC50 (MCF-10A): 14 µM
GI50 (HCT-116): 17 µM
Inhibition [3]: 45%
MGM (Cancer cell lines): 8.7 µM
GI50 (MDA-MB-435): 15 µM
IC50 [2]: 14 µM
IC50 (Tubulin beta chain): 3.6 µM
GI50 (HOP-62): 19 µM
GI50 (CCRF-CEM): 0.56 µM

O=C(NCc1ccccc1)c1ccc(NCc2cc(O)ccc2O)cc1
GI50 (DU-145): 15 µM
GI50 (UACC-62): 12 µM
IC50 (MCF7): 16 µM
GI50 (SF-539): 9.7 µM
GI50 (OVCAR-3): 6.8 µM
GI50 (SN12C): 9.7 µM
IC50 (MCF-10A): 34 µM
GI50 (HCT-116): 10 µM
MGM (Cancer cell lines): 8.8 µM
GI50 (MDA-MB-435): 12 µM
IC50 [1]: 18 µM
IC50 [2]: > 100 µM
GI50 (HOP-62): 20 µM
GI50 (CCRF-CEM): 2.7 µM
